# TAAR1 antagonist: antagonists of human TAAR1. CHO RD-HGA16 TAAR1, Fluo-8 calcium fluorescence, antagonist. actives 1.5% (n = 360,000). inhibition, % at 3 µM. Q96RJ0;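 active means inhibition above a per-plate cutoff, the mean inhibition of test compounds on that plate plus 3 SD, cut at about 49% in these data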;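 further: 0% = DMSO plus EC80 beta-PEA response and 100% = DMSO alone without agonist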
#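 Material: RD-HGA16 CHO cells with stable hTAAR1 and Gα16; Dosing: single nominal final test compound concentration of 3 µM; Schedule: seeding 17-24 h prior, 75-min 37 °C, 30-min RT dye loading; Detection: kinetic Fluo-8 calcium fluorescence measurement; Measure: % inhibition from peak post-agonist over basal fluorescence ratio; Benchmarks: vehicle and agonist controls.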
# GPR7 antagonist: human neuropeptides B/W receptor 1 antagonism | GPR7-expressing cells, fluorescence antagonist assay | inhibition, % at 4.4 µM | actives 1.1% (n = 290,000) | P48145; in the data active means inhibition above about 16%, passing the limit was not always enough;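 further: cells stimulated with the agonist NPW; 0% = agonist with vehicle and 100% = vehicle without agonist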
# Target sequence (P48145 whole entry, looked up): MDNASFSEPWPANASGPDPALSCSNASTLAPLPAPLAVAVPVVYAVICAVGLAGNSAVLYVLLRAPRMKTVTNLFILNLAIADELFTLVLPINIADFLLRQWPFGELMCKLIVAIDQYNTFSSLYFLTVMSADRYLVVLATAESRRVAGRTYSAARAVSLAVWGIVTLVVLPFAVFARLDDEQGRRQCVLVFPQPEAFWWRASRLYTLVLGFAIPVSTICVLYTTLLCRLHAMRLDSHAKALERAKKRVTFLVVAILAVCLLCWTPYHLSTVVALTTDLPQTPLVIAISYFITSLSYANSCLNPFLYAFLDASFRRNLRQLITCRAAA
# OX1R antag-1: blocks the human orexin 1 receptor; O43613; CHO/OX1R cells, Fluo-8 calcium fluorescence, orexin A; inhibition, % at 5 µM; actives 0.43% (n = 330,000);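 active means inhibition above its plate's threshold, mean inhibition of all tested compounds on the plate plus 3 SD, cut at about 37% in these data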;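 further: 0% = orexin A challenge wells and 100% = SB-334867-A antagonist wells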
# OX1R antag-2: blocks the human orexin 1 receptor | OX1R-expressing cells, FRET antagonist read-out | O43613 | actives 1.8% (n = 330,000) | inhibition, % at 6.6 µM; in the data active means inhibition mostly above about 38%, no sharp cut-off; inactive means mostly below about 40%;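 further: 0% = agonist challenge alone and 100% = reference antagonist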
# CHO parental Ca: signal in parental CHO cells, OX1R antagonist counter-screen. parental CHO-K1, ATP-induced calcium, Fluo-8 fluorescence. inhibition, % at 5.6 µM. actives 0.63% (n = 330,000);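 active means inhibition above that plate's mean sample inhibition plus 3 SD, cut at about 26% in these data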;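 further: 0% = ATP-challenged DMSO wells and 100% = DMSO wells without ATP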
#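 Material: parental CHO cells / Compound: single nominal dose of 5.6 µM per compound / Signal: Fluo-8 fluorescence / Replicates: singlicate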
# TAAR1 agonist: agonists of human TAAR1; Q96RJ0; CHO RD-HGA16 TAAR1, Fluo-8 calcium fluorescence; vehicle wells 0%, saturating PEA agonist 100%; activation, % at 3 µM; actives 0.99% (n = 360,000); AID 624467;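 active means activation above the mean activation of all test compounds in the run plus 3 SD, cut at about 38% in these data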
#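 Assay system – CHO-derived RD-HGA16 cells with stable Gα16 and human TAAR1 · Compound dosing – one-point dosing at 3 µM (nominal) · Incubation – 17-24 h seeding, 75 min 37 °C dye, 30 min RT · Measured by – kinetic Fluo-8 calcium fluorescence · Control set – DMSO vehicle as 0%, PEA at EC100 as 100% · Repeats – single well for each compound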
# * hit, by the source's call; . = not tested or not shown. A selection: hits, their analogues and other compounds. The true share with any hit is near 4.6%.
SMILES,TAAR1 antagonist,GPR7 antagonist,OX1R antag-1,OX1R antag-2,CHO parental Ca,TAAR1 agonist
Cc1ccc(-c2csc(/C(C#N)=C(\O)CCl)n2)cc1,12,4,.,.,.,3
Cc1ccc(/C=N/Nc2nncn2N)cc1,9,-10,1,43*,-4,-2
N#C/C(=N\Nc1cccc(C(F)(F)F)c1)C(=O)c1ccsc1,-25,15,36,55*,1,2
Cn1c(Cn2c(=O)sc3ccccc32)nnc1SCc1cccc(F)c1,-11,-8,-15,8,-13,0
O=C1c2ccccc2C(c2nnnn2Cc2ccccc2)N1Cc1ccc(F)cc1 (stereo unspecified),-15,.,.,.,.,1
CC(/C=N/NC(=O)c1cc(-c2ccc(C)o2)[nH]n1)=C\c1ccccc1,18,-9,2,59*,-14,3
O=C(Nc1cccc([N+](=O)[O-])c1)c1ccncc1,-23,-11,0,66*,-7,0
COc1ccc(N2CCN(C(=O)Cc3csc(NC(=O)Nc4ccccc4OC)n3)CC2)cc1,50*,.,-27,4,-17,12
COc1ccc(S(=O)(=O)c2nnn(-c3cccc(Cl)c3)c2N)cc1,4,20*,11,18,2,46*
COc1ccc2c(c1)CCCC21NC(=O)N(CC(=O)NCc2cccs2)C1=O (stereo unspecified),-9,.,-19,16,-10,0
COCCOC(=O)c1c(NC(=O)COC(=O)c2ccc(C)o2)sc(C(N)=O)c1C,-6,.,-15,10,-14,7
CC(=O)Oc1ccc(/C=C2/Oc3ccccc3C2=O)cc1,-17,-1,35,6,49*,1
CCc1c(-c2cccc(OC)c2)ncn1Cc1cccc(-c2ccccc2)c1,36,.,.,.,.,4
N=c1c(C(=O)NCc2ccco2)cc2c(=O)n3ccccc3nc2n1CC1CCCO1 (stereo unspecified),3,-3,-23,49*,-13,9
Cc1cc(C(=O)OC(C)C(=O)NC2CCCCC2C)c2ccccc2n1 (stereo unspecified),-14,.,.,.,.,1
CCN(CC)c1ccc(-c2sc(Nc3ccccc3)n[n+]2-c2ccc(F)cc2)cc1,24,6,-11,15,-11,49*
CCCNC(=O)CSc1nnc(NC(=O)C2CC(=O)N(c3ccccc3OC)C2)s1 (stereo unspecified),-17,.,.,.,.,1
C(=N\Nc1nc2ccccc2s1)/c1ccc2c(c1)OCO2,1,-7,5,75*,-6,5
NC(=S)N/N=C/c1ccc2cccc(OCc3ccccc3)c2n1,29,-35,-13,21,-12,5
O=c1c2cc(Br)ccc2nc(-c2cccc(C(F)(F)F)c2)n1O,-9,-6,20,39,28,46*
O=C(Cc1cccs1)Nc1ccc(-c2nnc(-c3ccccc3)o2)cc1,9,-4,-26,19,-18,13
O=C(NCc1ccccn1)Nc1cc(Cl)cc(Cl)c1,3,25,3,8,29*,12
OCC1SC(O)C(O)C(O)C1O (stereo unspecified),-8,.,.,.,.,1
COc1ccc(NC(=O)c2cc3c(=O)n(C)c4ccccc4c3n2C)cc1Cl,2,-13,-31,4,-9,0
c1ccc2c(c1)[nH]c1c(N3CCC4(CC3)OCCO4)ncnc12,.,5,37,66*,60*,.
SMILES,TAAR1 antagonist,GPR7 antagonist,OX1R antag-1,OX1R antag-2,CHO parental Ca,TAAR1 agonist
COc1cc2sc3ccc(C#CC4(O)CCCCC4)cc3c(=O)c2cc1OC,40,.,-31,35,-32,10
CCOC(=O)CSc1nnc(CNc2ccc(Cl)cc2)n1Cc1ccccc1,8,-10,-13,43,0,2
O=C(O)c1[nH]c2ccc(Cl)cc2c1CC(=O)N1CCN(c2ccccc2)CC1,-7,-9,12,19,44*,10
Nc1nnc(Sc2ncccc2[N+](=O)[O-])s1,-29,-1,-14,39*,-10,7
Cc1ccccc1Nc1nc(N)nc(COC(=O)c2ccco2)n1,1,.,-4,6,-11,4
COc1ccc(-c2cc(C(=O)OCC(=O)N3CCCCC3)c3ccccc3n2)cc1OC,71*,.,-25,15,-26,9
CCc1nc2ccc(C(=O)NCCOc3ccc(OC)cc3)cn2c1N(C)Cc1ccc(OC)cc1,43,.,.,.,.,0

# Bioassay records deposited in PubChem BioAssay by The Scripps Research Institute Molecular Screening Center.
